For assay [1], the target named is T1, 5-hydroxytryptamine receptor 1A (Rattus norvegicus, UniProt P19327).
T1 sequence (P19327 whole entry): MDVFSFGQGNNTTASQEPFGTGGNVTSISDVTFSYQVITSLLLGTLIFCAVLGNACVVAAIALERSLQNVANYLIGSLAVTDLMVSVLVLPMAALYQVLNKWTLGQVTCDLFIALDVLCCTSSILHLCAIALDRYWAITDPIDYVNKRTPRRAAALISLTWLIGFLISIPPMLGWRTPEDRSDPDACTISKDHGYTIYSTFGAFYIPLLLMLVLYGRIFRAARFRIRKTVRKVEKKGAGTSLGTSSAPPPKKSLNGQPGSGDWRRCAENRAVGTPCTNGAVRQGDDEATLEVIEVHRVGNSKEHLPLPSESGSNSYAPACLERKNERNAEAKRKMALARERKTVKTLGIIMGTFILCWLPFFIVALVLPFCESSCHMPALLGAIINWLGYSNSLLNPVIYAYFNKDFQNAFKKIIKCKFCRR
Briefly: Inhibition of 8-OH DPAT bindign to rat hydroxytryptamine 1A receptor in hippocampal membranes.

For assay [2], the target named is T2, Adrenergic receptor alpha-1 (Homo sapiens, UniProt P35348+P25100+P35368).
T2 sequence (P35348 whole entry): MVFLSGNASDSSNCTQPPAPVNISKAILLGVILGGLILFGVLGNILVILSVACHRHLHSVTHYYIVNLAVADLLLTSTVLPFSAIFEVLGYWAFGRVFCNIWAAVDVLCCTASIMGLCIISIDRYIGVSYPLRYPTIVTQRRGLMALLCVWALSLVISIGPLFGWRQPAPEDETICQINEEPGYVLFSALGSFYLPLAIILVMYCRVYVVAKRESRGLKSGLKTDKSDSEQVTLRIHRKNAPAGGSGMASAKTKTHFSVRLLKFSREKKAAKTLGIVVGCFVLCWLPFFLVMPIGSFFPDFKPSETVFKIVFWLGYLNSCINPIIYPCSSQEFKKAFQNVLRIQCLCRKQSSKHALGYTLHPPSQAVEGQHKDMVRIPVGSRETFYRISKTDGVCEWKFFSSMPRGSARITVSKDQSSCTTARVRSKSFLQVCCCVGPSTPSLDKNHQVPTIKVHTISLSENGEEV
T2 sequence (P25100 whole entry): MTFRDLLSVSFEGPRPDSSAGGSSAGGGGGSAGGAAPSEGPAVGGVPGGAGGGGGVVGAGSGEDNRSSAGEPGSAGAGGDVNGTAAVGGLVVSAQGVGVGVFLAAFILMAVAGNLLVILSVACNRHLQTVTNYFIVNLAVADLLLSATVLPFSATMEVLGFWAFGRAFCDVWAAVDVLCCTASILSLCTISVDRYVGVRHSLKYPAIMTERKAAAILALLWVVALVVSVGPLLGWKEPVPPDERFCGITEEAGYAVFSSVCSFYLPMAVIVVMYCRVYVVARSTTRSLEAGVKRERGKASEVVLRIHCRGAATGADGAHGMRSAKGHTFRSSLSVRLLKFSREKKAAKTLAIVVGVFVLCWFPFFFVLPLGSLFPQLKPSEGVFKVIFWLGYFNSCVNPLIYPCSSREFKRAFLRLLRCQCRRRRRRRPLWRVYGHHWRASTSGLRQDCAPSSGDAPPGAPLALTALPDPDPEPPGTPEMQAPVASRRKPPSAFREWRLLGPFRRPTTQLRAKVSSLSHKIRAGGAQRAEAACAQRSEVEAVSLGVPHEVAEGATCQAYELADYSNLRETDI
T2 sequence (P35368 whole entry): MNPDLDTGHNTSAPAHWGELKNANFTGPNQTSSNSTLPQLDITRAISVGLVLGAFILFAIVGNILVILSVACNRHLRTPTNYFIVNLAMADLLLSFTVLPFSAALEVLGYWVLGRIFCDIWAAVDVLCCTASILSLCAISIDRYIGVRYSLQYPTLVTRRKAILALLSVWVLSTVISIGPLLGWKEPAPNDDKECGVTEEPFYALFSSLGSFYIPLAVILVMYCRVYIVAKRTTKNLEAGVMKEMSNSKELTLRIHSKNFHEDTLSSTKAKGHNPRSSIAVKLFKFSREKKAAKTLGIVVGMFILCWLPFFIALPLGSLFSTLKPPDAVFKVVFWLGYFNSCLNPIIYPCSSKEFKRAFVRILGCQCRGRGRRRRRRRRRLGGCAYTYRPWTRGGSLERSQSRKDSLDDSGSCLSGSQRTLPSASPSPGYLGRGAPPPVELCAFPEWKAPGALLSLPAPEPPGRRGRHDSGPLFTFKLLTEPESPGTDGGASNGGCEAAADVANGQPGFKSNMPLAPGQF
As to the kind of experiment: Inhibition of Alpha-1 adrenergic receptor. It is filed as protein assay.

A further assay concerns the target D(2) dopamine receptor (Rattus norvegicus, UniProt P61169). As to the kind of experiment: Displacement of [3H]spiperone from dopamine D2 receptor of rat striatal membranes. Type of assay: cell membranes, Membrane. In short, it runs like this:
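Rat striatal membranes (0.3–1.0 mg protein/mL) were incubated with 0.1 nM [3H]spiperone in Tris-HCl buffer (pH 7.1) containing 120 mmol/L NaCl, 5 mmol/L KCl, 1 mmol/L CaCl2, 1 mmol/L MgCl2 and 0.1% ascorbic acid, at 37 °C for 15 min. Bound ligand was separated by filtration with three ice-cold washes. Nonspecific binding was defined with 1 mmol/L (+)-butaclamol. IC50 (50% inhibition of binding) came from 5–10 concentrations, each in triplicate.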
In general terms: Displacement assays read how much labelled ligand stays bound in the presence of the test substance.

Assay [3] can be described thus: Inhibition of Histamine H1 receptor.
The target in assay [4] is T3, Adrenergic receptor alpha-2 (Homo sapiens, UniProt P08913+P18825+P18089).
T3 sequence (P08913 whole entry): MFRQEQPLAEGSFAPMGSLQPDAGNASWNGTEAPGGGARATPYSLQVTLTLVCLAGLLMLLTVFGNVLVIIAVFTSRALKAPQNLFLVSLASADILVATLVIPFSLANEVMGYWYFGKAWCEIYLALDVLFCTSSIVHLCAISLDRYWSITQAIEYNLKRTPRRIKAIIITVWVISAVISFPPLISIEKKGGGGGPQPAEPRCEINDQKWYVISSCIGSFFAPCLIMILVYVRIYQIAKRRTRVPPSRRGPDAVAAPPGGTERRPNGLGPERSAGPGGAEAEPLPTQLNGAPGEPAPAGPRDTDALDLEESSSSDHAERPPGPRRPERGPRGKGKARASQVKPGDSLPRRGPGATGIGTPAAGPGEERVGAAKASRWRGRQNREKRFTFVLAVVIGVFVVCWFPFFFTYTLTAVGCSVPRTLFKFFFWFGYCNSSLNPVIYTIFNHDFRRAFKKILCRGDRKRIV
T3 sequence (P18825 whole entry): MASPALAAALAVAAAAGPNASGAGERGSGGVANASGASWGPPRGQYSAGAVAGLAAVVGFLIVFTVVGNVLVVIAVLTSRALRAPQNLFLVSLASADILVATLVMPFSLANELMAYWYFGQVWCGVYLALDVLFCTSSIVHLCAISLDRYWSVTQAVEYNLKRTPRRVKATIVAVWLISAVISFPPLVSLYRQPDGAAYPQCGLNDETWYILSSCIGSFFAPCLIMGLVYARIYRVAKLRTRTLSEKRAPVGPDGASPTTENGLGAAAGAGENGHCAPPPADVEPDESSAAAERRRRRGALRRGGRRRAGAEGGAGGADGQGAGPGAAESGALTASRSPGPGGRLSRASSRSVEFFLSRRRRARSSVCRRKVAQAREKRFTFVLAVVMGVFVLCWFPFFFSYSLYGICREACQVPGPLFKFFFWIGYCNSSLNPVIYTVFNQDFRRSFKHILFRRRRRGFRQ
T3 sequence (P18089 whole entry): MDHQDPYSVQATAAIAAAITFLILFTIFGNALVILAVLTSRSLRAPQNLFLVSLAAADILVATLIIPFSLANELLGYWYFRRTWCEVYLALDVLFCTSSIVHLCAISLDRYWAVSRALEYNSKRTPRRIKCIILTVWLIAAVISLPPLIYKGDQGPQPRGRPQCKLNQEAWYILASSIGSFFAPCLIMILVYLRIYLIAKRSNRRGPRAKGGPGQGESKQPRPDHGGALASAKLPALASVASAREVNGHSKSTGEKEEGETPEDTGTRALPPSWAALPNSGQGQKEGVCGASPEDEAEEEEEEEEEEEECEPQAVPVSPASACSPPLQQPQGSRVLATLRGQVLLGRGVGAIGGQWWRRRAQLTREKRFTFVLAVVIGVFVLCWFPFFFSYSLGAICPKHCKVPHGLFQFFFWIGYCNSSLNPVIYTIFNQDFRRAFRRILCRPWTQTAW
Briefly: Inhibition of Alpha-2 adrenergic receptor. It is filed as protein assay.

Assay [5] can be described thus: Inhibition of 5-hydroxytryptamine 2A receptor.
The target of assay [6] is 5-hydroxytryptamine receptor 1A (Homo sapiens) (UniProt P08908). Briefly: Effective dose against 5-hydroxytryptamine 1A receptor.
Assay [7] can be described thus: Inhibition of 5-hydroxytryptamine 1D receptor.
Assay [8] in a line: Inhibition of hydroxytryptamine 2C receptor.
Assay [9] has as its target 5-hydroxytryptamine receptor 1A (Homo sapiens) (UniProt P08908). As to the kind of experiment: Effective dose against 5-HT1a receptor.
A short description of assay [10]: Inhibition of 5-hydroxytryptamine 2C receptor.

D(2) dopamine receptor, sequence (P61169 whole entry): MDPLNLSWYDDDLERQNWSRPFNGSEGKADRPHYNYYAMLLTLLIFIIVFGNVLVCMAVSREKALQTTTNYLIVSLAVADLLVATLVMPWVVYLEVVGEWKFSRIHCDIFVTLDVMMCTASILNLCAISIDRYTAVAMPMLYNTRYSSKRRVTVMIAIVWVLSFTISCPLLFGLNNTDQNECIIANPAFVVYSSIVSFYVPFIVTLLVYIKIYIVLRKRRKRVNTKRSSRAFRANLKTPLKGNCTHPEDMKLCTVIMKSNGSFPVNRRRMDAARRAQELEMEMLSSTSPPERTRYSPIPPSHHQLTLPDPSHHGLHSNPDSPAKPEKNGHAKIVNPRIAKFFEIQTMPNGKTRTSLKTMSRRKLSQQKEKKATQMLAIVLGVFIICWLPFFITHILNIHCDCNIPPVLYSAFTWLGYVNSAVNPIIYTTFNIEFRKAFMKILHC
5-hydroxytryptamine receptor 1A (Homo sapiens), sequence (P08908 whole entry, looked up): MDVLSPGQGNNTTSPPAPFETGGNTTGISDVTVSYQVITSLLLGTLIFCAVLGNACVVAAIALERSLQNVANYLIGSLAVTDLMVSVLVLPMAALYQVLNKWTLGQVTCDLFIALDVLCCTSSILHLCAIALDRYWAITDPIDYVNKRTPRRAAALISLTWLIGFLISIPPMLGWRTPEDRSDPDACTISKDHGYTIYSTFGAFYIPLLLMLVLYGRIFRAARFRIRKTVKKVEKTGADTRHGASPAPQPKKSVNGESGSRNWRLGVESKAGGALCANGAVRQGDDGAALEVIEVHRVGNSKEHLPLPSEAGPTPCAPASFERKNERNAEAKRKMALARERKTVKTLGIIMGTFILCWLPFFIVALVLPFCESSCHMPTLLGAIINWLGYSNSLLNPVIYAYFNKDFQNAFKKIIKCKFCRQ

For orientation: IC50 means the concentration at which inhibition is half-maximal. Low readings indicate greater potency in that assay, high ones weaker potency in that assay. For the compound `COc1ccc(N2CCN(CCCCc3c[nH]c4ccc(C(N)=O)cc34)CC2)cc1`, the IC50 in [1] amounted to 0.09 nM; in assay [2] it was 700 nM; on D(2) dopamine receptor, 140 nM; in assay [3], 1000 nM; in assay [4], 2000 nM; in assay [5], 220 nM.

As to `NC(=O)c1ccc2[nH]cc(CCCCN3CCN(c4ccc5c(c4)CCCO5)CC3)c2c1`, the half-inhibitory concentration (IC50) was 0.5 nM in [1] and 100 nM at D(2) dopamine receptor. Besides, the ED50 in assay [6] was found to be 0.07 nM.

Consider `COc1ccc(N2CCN(CCCCc3c[nH]c4ccc(OC)cc34)CC2)cc1`, for which the IC50 in [2] is 1000 nM; on D(2) dopamine receptor, 420 nM; in assay [3], 41 nM; in assay [4] it was 7000 nM; in assay [5] it was 750 nM; in assay [7], more than 10000 nM. The compound further yielded an IC50 in assay [8] of 4000 nM.

Compound `NC(=O)c1ccc(N2CCN(CCCCc3c[nH]c4ccc(C(N)=O)cc34)CC2)cc1` registered a 50% inhibitory concentration (IC50) at D(2) dopamine receptor of more than 850 nM. This compound also returned an ED50 in assay [9] of 4.7 nM.

On to `NC(=O)c1ccc2[nH]cc(CCCCN3CCN(c4ccc5c(c4)OCO5)CC3)c2c1`, for which the IC50 in assay [1] came to 0.4 nM; in assay [2] it was 100 nM; in assay [10] it was 800 nM; on D(2) dopamine receptor, 22 nM; in [3] it was 19 nM; in assay [4] it was 900 nM. Also, the IC50 in assay [5] was 240 nM; in assay [7], 400 nM.
